Assay [1] relates to KB. The assay is described as follows: Inhibition of cell proliferation of human KB cells at 10 uM after 72 hrs by CellTiter assay. The class given is functional. In short, it runs like this:
(§1)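 KB cells from NCI grown in D-MEM with 10% fetal calf serum and antibiotics under 5% CO2. 600 cells/well, compound in DMSO added 24 h after seeding (1% DMSO final), exposure 72 h. MTS reagent for 3 h at 37 °C, A490. % inhibition = (1 − OD treated/OD DMSO control) × 100, mean ± SE of triplicates.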

In assay [2] the test system is KB. The assay is described as follows: Inhibition of cell proliferation of human KB cells at 1 uM after 72 hrs by CellTiter 96 assay. The assay is classed as functional. The essentials:
as §1

The test system of assay [3] is KB. The assay can be described thus: Growth inhibition of human KB cells after 72 hrs by CellTiter 96 assay. The assay is classed as functional, cell-based. The essentials: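 NCI KB cells in D-MEM with 10% fetal calf serum and antibiotics, 5% CO2. 600 cells/well, dosed 24 h after plating from DMSO stocks, 1% DMSO final. Tested from 5 nM to 100 μM for 72 h, then 3 h at 37 °C with MTS reagent and A490 read. IC50 taken from separate duplicate experiments, values given individually.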

Broadly, the inhibition is the share of the control response that was lost under treatment. Low values mean a weak effect, high ones a strong effect. What is called IC50 is the concentration that inhibits the measured activity by half. Low readings indicate inhibition by little substance, high ones a need for much substance.

For `C/C1=C\[C@H](C)C[C@H](C)OC(=O)C[C@H](c2ccc(O)cc2)NC(=O)[C@@H](Cc2c(Br)[nH]c3ccccc23)N(C)C(=O)[C@H](C)NC(=O)[C@@H](C)C1` [JASPAMIDE], the inhibition at 10 µM in assay [1] came out at 100%. Besides, the inhibition at 1 µM in assay [2] is 99%. This compound showed an IC50 in assay [3] of 13 nM.
`C=C1C[C@H](C)C(=O)N[C@@H](C)C(=O)N(C)[C@H](Cc2c(Br)[nH]c3ccccc23)C(=O)N[C@@H](c2ccc(O)cc2)CC(=O)O[C@@H](C)C[C@@H](C)[C@@H]1O` [JASPLAKINOLIDE CB] had an inhibition at 10 µM in assay [1] of 100%. In addition, the inhibition at 1 µM in assay [2] came to 75%.
In assay [1], `C/C(=C\[C@H](C)C[C@H](C)O)C[C@H](C)C(=O)N[C@@H](C)C(=O)N(C)[C@H](Cc1c(Br)[nH]c2ccccc12)C(=O)N[C@H](CC(=O)O)c1ccc(O)cc1` [JASPLAKINOLIDE Z1] had an inhibition at 10 µM of 30%.
In the case of `C=C1C[C@H](C)C(=O)N[C@@H](C)C(=O)N(C)[C@H](Cc2c(Br)[nH]c3ccccc23)C(=O)N[C@@H](c2ccc(O)cc2)CC(=O)O[C@@H](C)C[C@@H](C)[C@H]1O` [JASPLAKINOLIDE CA], the inhibition at 10 µM in assay [1] worked out at 80%. The inhibition at 1 µM in assay [2] was 0%.
For the compound `C/C1=C/[C@H](C)C(=O)N[C@@H](C)C(=O)N(C)[C@H](Cc2c(Br)[nH]c3ccccc23)C(=O)N[C@@H](c2ccc(O)cc2)CC(=O)O[C@@H](C)C[C@@H](C)[C@H]1O` [PIPESTELIDE B], the inhibition at 10 µM in assay [1] was found to be 100%. The compound further yielded an inhibition at 1 µM in assay [2] of 0%.
As to `C/C1=C\[C@H](C)C[C@H](C)OC(=O)C[C@H](c2ccc(O)cc2)NC(=O)[C@@H](Cc2c(Br)[nH]c3ccccc23)N(C)C(=O)[C@H](C)NC(=O)[C@@H](C)C1O` (stereo partly drawn) [JASPAMIDE K], the inhibition at 10 µM in assay [1] was determined as 100%. The compound further came in with an inhibition at 1 µM in assay [2] of 100%. The same compound yielded an IC50 in assay [3] of 3350 nM.
In assay [1], `C[C@@H]1NC(=O)[C@@H](C)C/C(CO)=C/[C@H](C)C[C@H](C)OC(=O)C[C@H](c2ccc(O)cc2)NC(=O)[C@@H](Cc2c(Br)[nH]c3ccccc23)N(C)C1=O` [JASPAMIDE L] displayed an inhibition at 10 µM of 99%. Besides, in assay [2], 1 µM produced 100% inhibition. For the same compound, in assay [3], the IC50 stood at 214 nM.
Turning to `CC[C@H]1NC(=O)[C@@H](C)C/C(C)=C/[C@H](C)C[C@H](C)OC(=O)C[C@H](c2ccc(O)cc2)NC(=O)[C@@H](Cc2c(Br)[nH]c3ccccc23)N(C)C1=O` [JASPAMIDE D], 10 µM produced 100% inhibition in assay [1]. For the same compound, 1 µM produced 100% inhibition in assay [2]. The compound also returned an IC50 in assay [3] of 4.4 nM.
As for `C=C1C[C@H](C)C(=O)N[C@@H](C)C(=O)N(C)[C@H](Cc2c(Br)[nH]c3ccccc23)C(=O)N[C@@H](c2ccc(O)cc2)CC(=O)O[C@@H](C)C[C@@H](C)C1=O` [JASPLAKINOLIDE B], 10 µM produced 99% inhibition in assay [1]. In assay [2], this compound had an inhibition at 1 µM of 99%. In addition, in assay [3], the midpoint of inhibition, the IC50, lay at 29 nM.
`C/C1=C\[C@H](C)C[C@H](C)OC(=O)C[C@H](c2ccc(O)c(Br)c2)NC(=O)[C@@H](Cc2c(Br)[nH]c3ccccc23)N(C)C(=O)[C@H](C)NC(=O)[C@@H](C)C1` [PIPESTELIDE A] gave an inhibition at 10 µM in assay [1] of 100%. This compound gave an inhibition at 1 µM in assay [2] of 100%. In assay [3], this compound gave an IC50 of 100 nM.
`C/C1=C\[C@H](C)C[C@H](C)OC(=O)C[C@H](c2ccc(O)cc2)NC(=O)[C@@H](Cc2c(Br)[nH]c3ccccc23)N(C)C(=O)[C@H](CO)NC(=O)[C@@H](C)C1` [JASPAMIDE E]: at 10 µM the inhibition in assay [1] was 100%. In addition, the inhibition at 1 µM in assay [2] is 100%. The same compound yielded an IC50 in assay [3] of 121 nM.

The values above are taken from ChEMBL document CHEMBL2040743, “Pipestelides A-C: cyclodepsipeptides from the Pacific marine sponge Pipestela candelabra” (J Nat Prod, 2012).
